ChEMBL document CHEMBL1671832, “Discovery of novel cyanamide-based inhibitors of cathepsin C” (ACS Med Chem Lett, 2011)

Tests used:
[1] = target: Dipeptidyl peptidase 1 (Homo sapiens, UniProt P53634); test: Inhibition of human recombinant cathepsin C after 1 hr
[2] = target: Cathepsin S (Homo sapiens, UniProt P25774); test: Inhibition of human recombinant cathepsin S after 1 hr
[3] = target: Procathepsin L (Homo sapiens, UniProt P07711); test: Inhibition of human recombinant cathepsin L after 1 hr
[4] = target: Cathepsin B (Homo sapiens, UniProt P07858); test: Inhibition of human recombinant cathepsin B after 1 hr
[5] = Metabolic stability in rat plasma assessed as compound remaining after 30 mins by HPLC analysis; format: ADME, cell-free; conditions: read-out: Stability
Method in brief: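 Compound was incubated in rat plasma for 30 min, then % compound remaining was determined. Values are the mean of two or more independent assays.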

[6] = target: T1, Cathepsin K (Homo sapiens, UniProt P43235); test: Inhibition of human recombinant cathepsin K after 1 hr
T1 sequence (P43235 whole entry): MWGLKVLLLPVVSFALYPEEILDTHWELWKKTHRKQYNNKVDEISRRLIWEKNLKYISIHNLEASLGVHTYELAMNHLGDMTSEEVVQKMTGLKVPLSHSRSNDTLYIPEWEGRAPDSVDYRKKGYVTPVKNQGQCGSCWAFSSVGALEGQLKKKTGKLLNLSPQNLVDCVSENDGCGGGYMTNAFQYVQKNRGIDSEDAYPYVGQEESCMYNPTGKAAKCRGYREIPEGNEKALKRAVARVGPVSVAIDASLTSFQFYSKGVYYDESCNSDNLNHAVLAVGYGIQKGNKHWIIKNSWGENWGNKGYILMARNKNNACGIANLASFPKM

[7] = test system: Mus musculus; test: In vivo inhibition of cathepsin C in C57BL/6J mouse lung homogenates assessed as cleavage of H-Gly-Arg)2 R110 at 30 mg/kg, po after 3 hrs; format: functional; parameters: scale not given: the % may be the effect or the level left
Method in brief: (§1)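 Oral dose of 30 mg/kg to C57BL/6J mice, n = 5 per group. Crude lung homogenate was taken at 0.5, 1.5 and 3 h. Cathepsin C activity was measured by cleavage of (H-Gly-Arg)2 R110 at 10 μM and expressed as % inhibition.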

[8] = Volume of distribution at steady state in dog at 5 mg/kg, iv and 10 mg/kg, po; format: ADME, organism-based, Canis lupus familiaris; conditions: in vivo, read-out: Vdss
[9] = Bioavailability in mouse at 5 mg/kg, iv and 20 mg/kg, po; format: ADME, organism-based; conditions: in vivo
[10] = Half life in dog at 5 mg/kg, iv and 10 mg/kg, po; format: ADME, organism-based, Canis lupus familiaris; conditions: in vivo
[11] = test system: Mus musculus; test: In vivo inhibition of cathepsin C in C57BL/6J mouse lung homogenates assessed as cleavage of H-Gly-Arg)2 R110 at 30 mg/kg administered intranasally after 3 hrs; format: functional; parameters: scale not given: the % may be the effect or the level left
[12] = Half life in rat at 1 mg/kg, iv and 2 mg/kg, po; format: ADME, organism-based; conditions: in vivo
[13] = Bioavailability in dog at 5 mg/kg, iv and 10 mg/kg, po; format: ADME, organism-based, Canis lupus familiaris; conditions: in vivo
[14] = Volume of distribution at steady state in mouse at 5 mg/kg, iv and 20 mg/kg, po; format: ADME, organism-based; conditions: in vivo, read-out: Vdss
[15] = Half life in mouse at 5 mg/kg, iv and 20 mg/kg, po; format: ADME, organism-based; conditions: in vivo
[16] = test system: Mus musculus; test: In vivo inhibition of cathepsin C in C57BL/6J mouse plasma assessed as cleavage of H-Gly-Arg)2 R110 at 30 mg/kg, po after 30 mins; format: functional; parameters: scale not given: the % may be the effect or the level left
Method in brief: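 Female/male not stated; mice dosed orally at 30 mg/kg (n = 5). Plasma cathepsin C activity was read as cleavage of (H-Gly-Arg)2 R110 substrate at 10 μM, sampled 30 min post-dose as part of a time course.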

[17] = test system: Rattus norvegicus; test: AUC in rat at 2 mg/kg, po; format: ADME, organism-based, Plasma; parameters: dose 2 mg/kg, route oral; conditions: in vivo
[18] = test system: Mus musculus; test: In vivo inhibition of cathepsin C in C57BL/6J mouse lung homogenates assessed as cleavage of H-Gly-Arg)2 R110 at 30 mg/kg administered intranasally after 1.5 hrs; format: functional; parameters: scale not given: the % may be the effect or the level left
[19] = Volume of distribution at steady state in rat at 1 mg/kg, iv and 2 mg/kg, po; format: ADME, organism-based; conditions: in vivo, read-out: Vdss
[20] = AUC in dog at 10 mg/kg, po; format: ADME, organism-based, Canis lupus familiaris; parameters: dose 10 mg/kg, route oral; conditions: plasma
[21] = test system: Mus musculus; test: In vivo inhibition of cathepsin C in C57BL/6J mouse lung homogenates assessed as cleavage of H-Gly-Arg)2 R110 at 30 mg/kg administered intranasally after 0.5 hrs; format: functional; parameters: scale not given: the % may be the effect or the level left
[22] = Plasma clearance in dog at 5 mg/kg, iv and 10 mg/kg, po; format: ADME, organism-based, Canis lupus familiaris
[23] = Plasma clearance in mouse at 5 mg/kg, iv and 20 mg/kg, po; format: ADME, organism-based
[24] = test system: Mus musculus; test: In vivo inhibition of cathepsin C in C57BL/6J mouse lung homogenates assessed as cleavage of H-Gly-Arg)2 R110 at 30 mg/kg, po after 1.5 hrs; format: functional; parameters: scale not given: the % may be the effect or the level left; method in brief: as §1
[25] = test system: Mus musculus; test: In vivo inhibition of cathepsin C in C57BL/6J mouse lung homogenates assessed as cleavage of H-Gly-Arg)2 R110 at 30 mg/kg, po after 0.5 hrs; format: functional; parameters: scale not given: the % may be the effect or the level left; method in brief: as §1
[26] = test system: Rattus norvegicus; test: Bioavailability in rat at 1 mg/kg, iv and 2 mg/kg, po; format: ADME, organism-based; conditions: in vivo
[27] = test system: Plasma; test: Metabolic stability in rat plasma in presence of free cysteine; format: ADME, cell-free
[28] = test system: Plasma; test: Metabolic stability in rat plasma in presence of broad spectrum esterase inhibitor; format: ADME, cell-free
[29] = test system: Plasma; test: Metabolic stability in rat plasma in presence of rat serum albumin; format: ADME, cell-free
[30] = test system: Plasma; test: Metabolic stability in rat plasma in presence of glutathione; format: ADME, cell-free

Chain of Procathepsin L (P07711 whole entry): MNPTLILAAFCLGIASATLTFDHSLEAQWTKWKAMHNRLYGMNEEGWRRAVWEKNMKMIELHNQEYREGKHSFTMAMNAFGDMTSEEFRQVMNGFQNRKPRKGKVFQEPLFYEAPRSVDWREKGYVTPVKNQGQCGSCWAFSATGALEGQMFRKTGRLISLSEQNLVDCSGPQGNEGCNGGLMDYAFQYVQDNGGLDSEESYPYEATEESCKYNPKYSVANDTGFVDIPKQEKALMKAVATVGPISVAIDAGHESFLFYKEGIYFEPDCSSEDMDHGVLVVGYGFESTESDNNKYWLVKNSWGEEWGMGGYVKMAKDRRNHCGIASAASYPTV
Chain of Cathepsin S (P25774 whole entry): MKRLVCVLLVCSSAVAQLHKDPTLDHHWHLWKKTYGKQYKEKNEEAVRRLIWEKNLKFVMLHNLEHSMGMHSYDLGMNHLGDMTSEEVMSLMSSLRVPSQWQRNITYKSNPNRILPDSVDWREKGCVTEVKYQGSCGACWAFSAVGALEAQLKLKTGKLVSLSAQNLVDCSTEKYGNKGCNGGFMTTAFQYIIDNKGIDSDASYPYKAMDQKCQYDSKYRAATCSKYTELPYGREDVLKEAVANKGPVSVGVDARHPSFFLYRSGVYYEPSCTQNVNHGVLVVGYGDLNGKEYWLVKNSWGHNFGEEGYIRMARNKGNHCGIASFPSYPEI
Chain of Dipeptidyl peptidase 1 (P53634 25-134 limits assumed): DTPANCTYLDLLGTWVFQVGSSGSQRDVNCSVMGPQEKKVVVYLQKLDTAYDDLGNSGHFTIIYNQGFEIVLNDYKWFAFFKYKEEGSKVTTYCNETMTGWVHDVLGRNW
Chain of Dipeptidyl peptidase 1 (P53634 231-394 limits assumed): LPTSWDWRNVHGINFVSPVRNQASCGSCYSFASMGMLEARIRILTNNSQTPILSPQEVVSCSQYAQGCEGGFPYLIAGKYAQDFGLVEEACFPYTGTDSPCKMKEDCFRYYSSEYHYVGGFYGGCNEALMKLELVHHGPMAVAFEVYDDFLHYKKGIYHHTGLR
Chain of Dipeptidyl peptidase 1 (P53634 395-463 limits assumed): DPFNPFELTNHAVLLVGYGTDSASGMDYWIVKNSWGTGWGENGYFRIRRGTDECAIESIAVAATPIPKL

| Structure (SMILES) | IC50 [1] | IC50 [2] | IC50 [3] | IC50 [4] | remaining at 0.5 h [5] | IC50 [6] | other results |
| --- | --- | --- | --- | --- | --- | --- | --- |
| O=CN1CC[C@@H](NS(=O)(=O)c2cccc(Br)c2)C1 | > 25100 nM | > 25100 nM | 12600 nM | > 25100 nM | 95% | 5010 nM | – |
| N#CN1CC[C@@H](NC(=O)c2ccc(F)cc2)C1 | 2510 nM | 12600 nM | – | 3980 nM | – | 63.1 nM | – |
| C[C@H]1C[C@@H](NS(=O)(=O)c2cccc(Br)c2)CN1C#N | 158 nM | 3980 nM | 3160 nM | > 25100 nM | – | 251 nM | – |
| C[C@H]1C[C@@H](NS(=O)(=O)c2cc(Br)ccc2Br)CN1C#N | 3.16 nM | 1000 nM | 501 nM | > 25100 nM | 88% | 39.8 nM | Activity [7]: 28%; Vd [8]: 1.3 L/kg; bioavailability [9]: 1%; half-life [10]: 42 min; Activity [11]: 85%; half-life [12]: 12 min; bioavailability [13]: 20%; Vd [14]: 0.4 L/kg; half-life [15]: 12 min; Activity [16]: 35%; AUC [17]: 7 ng·h/mL; Activity [18]: 66%; Vd [19]: 3.1 L/kg; AUC [20]: 1180 ng·h/mL; Activity [21]: 53%; clearance [22]: 29 mL/min/kg; clearance [23]: 16 mL/min/kg; Activity [24]: 16%; Activity [25]: 32%; F [26]: 8% |
| N#CN1CC[C@H](NS(=O)(=O)c2ccccc2)C1 | 316 nM | 501 nM | – | 3980 nM | 48% | 31.6 nM | – |
| COc1ccc(OC)c(S(=O)(=O)N[C@@H]2C[C@H](C)N(C#N)C2)c1 | 126 nM | 15800 nM | 3160 nM | > 25100 nM | – | 631 nM | – |
| COc1ccc(OC)c(S(=O)(=O)N[C@@H]2CCN(C#N)C2)c1 | 10 nM | 2000 nM | 1260 nM | 12600 nM | 23% | 79.4 nM | – |
| N#CN1CC[C@@H](NS(=O)(=O)c2cc(Br)ccc2Br)C1 | < 0.398 nM | 126 nM | 25.1 nM | 1580 nM | 18% | 2 nM | – |
| N#CN1CCC(CCc2ccccc2)C1 (centres undefined) | 2000 nM | 1580 nM | 631 nM | 5010 nM | 13% | 1260 nM | – |
| N#CN1CCCC1 [CYANO-PYRROLIDINE] | > 25100 nM | 25100 nM | 1580 nM | > 25100 nM | – | 3980 nM | – |
| C[C@@H]1C[C@@H](NS(=O)(=O)c2cccc(Br)c2)CN1C#N | 15800 nM | 15800 nM | 2510 nM | > 25100 nM | 45% | 1000 nM | – |
| N#CN1CC[C@@H](NS(=O)(=O)c2cccc(Br)c2)C1 | 7.94 nM | 316 nM | 39.8 nM | 6310 nM | 18% | 7.94 nM | Stability [27]: Stable; Stability [28]: Stable; Stability [29]: Stable; Stability [30]: Stable |
| N#CN1CCCC(CCc2ccccc2)C1 (centres undefined) | > 25100 nM | 7940 nM | – | – | – | 10000 nM | – |
| COc1ccc(OC)c(S(=O)(=O)N[C@@H]2C[C@@H](C)N(C#N)C2)c1 | > 25100 nM | > 25100 nM | > 25100 nM | > 25100 nM | 88% | > 25100 nM | – |
| N#CN1CC[C@@H](NC(=O)Nc2ccccc2)C1 | 1000 nM | 3980 nM | 1260 nM | 1260 nM | – | – | – |
| N#CN1CC[C@@H](NS(=O)(=O)c2ccccc2)C1 | 316 nM | 1580 nM | – | 10000 nM | 30% | 200 nM | – |
| CC(C)(C)OC(=O)N1CC[C@@H](NS(=O)(=O)c2cccc(Br)c2)C1 | > 25100 nM | > 25100 nM | > 25100 nM | > 25100 nM | ≥ 100% | > 25100 nM | – |
